Measured values: ChEMBL document CHEMBL5724801, “EUbOPEN Chemogenomics Library - Multiplex” (2024)
Values joined by “and” are separate entries in the source; they are usually repeats but may differ in a detail not shown here. Equal values may be shown once.

System: HEK-293T
Assay: Multiplex assay against HEK293T
Type: toxicity, cell-based
Conditions: human
Procedure, shortened: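 Per cents of healthy-nucleus cells form the tubulin, mitochondrial-mass and membrane-permeability phenotype values. Live cells were stained at seeding with Hoechst33342, BioTracker Green Microtubule Cytoskeleton Dye, MitoTracker Red and Annexin V Alexa Fluor 680. After compound addition they were imaged on a CQ1 microscope at 37°C and 5% CO2, and CellPathfinder machine-learning gating split them into Hoechst high-intensity objects or normal cells, normal cells into healthy, pyknosed or fragmented nuclei, and pyknosed cells into mitotic or apoptotic.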

[1] = 12 h, 1 µM, compound concentration 1 uM
[2] = 12 h, 10 µM, compound concentration 10 uM
[3] = 24 h, 1 µM, compound concentration 1 uM
[4] = 24 h, 10 µM, compound concentration 10 uM
[5] = 48 h, 1 µM, compound concentration 1 uM
[6] = 48 h, 10 µM, compound concentration 10 uM

How did the “Population Apoptotic (%)” value [1] turn out when `COc1cc(C(=O)N(CCCc2ccccc2)Cc2ccc(CC(=O)O)cc2)cc(OC)c1C` was run?
Its value is 45% and 44%.

What about the “Population Fragmented Nuclei (%)” value [1] of the same compound?
The value was 7% and 6%.

What about the “Population Healthy Nuclei (%)” value [1] of the same compound?
Its value is 82% and 84%.

What about the “Population Hoechst High Intensity Objects (%)” value [1] of the same compound?
Its value is 5% and 4%.

And the “Population Membrane Permeable-Phenotype (%)” value [1]?
The value was 0%.

And the “Population Mitochondria Different-Phenotype (%)” value [1]?
Its value is 47% and 50%.

And the “Population Mitotic Cells (%)” value [1]?
Its value is 55%.

And the “Population Normal (%)” value [1]?
Its value is 94% and 95%.

What about the “Population Pyknosed Nuclei (%)” value [1] of the same compound?
The value was 10% and 9%.

What about the “Population Tubulin-Different-Phenotype (%)” value [1] of the same compound?
The value was 31% and 19%.

What about the “Total Cell Count” value [1] of the same compound?
Its value is 395 and 410.

What about the “Population Apoptotic (%)” value [2] of the same compound?
Its value is 30% and 47%.

And the “Population Fragmented Nuclei (%)” value [2]?
Its value is 6% and 4%.

And the “Population Healthy Nuclei (%)” value [2]?
Its value is 77% and 82%.

And the “Population Hoechst High Intensity Objects (%)” value [2]?
The value was 8% and 6%.

What about the “Population Membrane Permeable-Phenotype (%)” value [2] of the same compound?
Its value is 1% and 0%.

And the “Population Mitochondria Different-Phenotype (%)” value [2]?
Its value is 46% and 67%.

What about the “Population Mitotic Cells (%)” value [2] of the same compound?
Its value is 70% and 52%.

What about the “Population Normal (%)” value [2] of the same compound?
Its value is 91% and 93%.

And the “Population Pyknosed Nuclei (%)” value [2]?
Its value is 15% and 13%.

What about the “Population Tubulin-Different-Phenotype (%)” value [2] of the same compound?
The value was 52% and 44%.

What about the “Total Cell Count” value [2] of the same compound?
Its value is 431 and 438.

What about the “Population Apoptotic (%)” value [3] of the same compound?
Its value is 32% and 48%.

What about the “Population Fragmented Nuclei (%)” value [3] of the same compound?
The value was 7%.

What about the “Population Healthy Nuclei (%)” value [3] of the same compound?
The value was 78% and 82%.

What about the “Population Hoechst High Intensity Objects (%)” value [3] of the same compound?
The value was 5% and 3%.

And the “Population Membrane Permeable-Phenotype (%)” value [3]?
Its value is 0%.

What about the “Population Mitochondria Different-Phenotype (%)” value [3] of the same compound?
The value was 27% and 26%.

And the “Population Mitotic Cells (%)” value [3]?
Its value is 67% and 51%.

What about the “Population Normal (%)” value [3] of the same compound?
The value was 94% and 96%.

What about the “Population Pyknosed Nuclei (%)” value [3] of the same compound?
The value was 14% and 9%.

What about the “Population Tubulin-Different-Phenotype (%)” value [3] of the same compound?
The value was 15% and 10%.

What about the “Total Cell Count” value [3] of the same compound?
The value was 483 and 507.

And the “Population Apoptotic (%)” value [4]?
Its value is 34% and 42%.

And the “Population Fragmented Nuclei (%)” value [4]?
Its value is 7%.

And the “Population Healthy Nuclei (%)” value [4]?
The value was 80% and 79%.

And the “Population Hoechst High Intensity Objects (%)” value [4]?
Its value is 7% and 6%.

What about the “Population Membrane Permeable-Phenotype (%)” value [4] of the same compound?
The value was 0%.

What about the “Population Mitochondria Different-Phenotype (%)” value [4] of the same compound?
Its value is 39% and 50%.

What about the “Population Mitotic Cells (%)” value [4] of the same compound?
The value was 65% and 57%.

And the “Population Normal (%)” value [4]?
Its value is 92% and 93%.

And the “Population Pyknosed Nuclei (%)” value [4]?
Its value is 12%.

And the “Population Tubulin-Different-Phenotype (%)” value [4]?
Its value is 43% and 38%.

What about the “Total Cell Count” value [4] of the same compound?
Its value is 549 and 526.

What about the “Population Apoptotic (%)” value [5] of the same compound?
Its value is 30% and 26%.

And the “Population Fragmented Nuclei (%)” value [5]?
Its value is 12% and 9%.

What about the “Population Healthy Nuclei (%)” value [5] of the same compound?
Its value is 77% and 83%.

What about the “Population Hoechst High Intensity Objects (%)” value [5] of the same compound?
Its value is 1% and 3%.

What about the “Population Membrane Permeable-Phenotype (%)” value [5] of the same compound?
Its value is 1%.

What about the “Population Mitochondria Different-Phenotype (%)” value [5] of the same compound?
The value was 16% and 17%.

And the “Population Mitotic Cells (%)” value [5]?
The value was 69% and 73%.

What about the “Population Normal (%)” value [5] of the same compound?
The value was 98% and 96%.

What about the “Population Pyknosed Nuclei (%)” value [5] of the same compound?
Its value is 9% and 7%.

And the “Population Tubulin-Different-Phenotype (%)” value [5]?
The value was 11% and 9%.

And the “Total Cell Count” value [5]?
Its value is 812 and 753.

And the “Population Apoptotic (%)” value [6]?
The value was 32% and 33%.

And the “Population Fragmented Nuclei (%)” value [6]?
The value was 12% and 15%.

And the “Population Healthy Nuclei (%)” value [6]?
The value was 76% and 75%.

What about the “Population Hoechst High Intensity Objects (%)” value [6] of the same compound?
The value was 4% and 8%.

And the “Population Membrane Permeable-Phenotype (%)” value [6]?
The value was 1%.

And the “Population Mitochondria Different-Phenotype (%)” value [6]?
Its value is 29% and 37%.

And the “Population Mitotic Cells (%)” value [6]?
The value was 67% and 66%.

And the “Population Normal (%)” value [6]?
Its value is 95% and 91%.

And the “Population Pyknosed Nuclei (%)” value [6]?
Its value is 11% and 9%.

What about the “Population Tubulin-Different-Phenotype (%)” value [6] of the same compound?
Its value is 29% and 34%.

And the “Total Cell Count” value [6]?
The value was 729 and 632.
